KCNQ1 inh – inhibitors of human KCNQ1 channel, primary screen, cell-based, thallium flux, high-throughput. Potassium voltage-gated channel subfamily KQT member 1 (Homo sapiens), P51787. CHO-K1 KCNQ1, FluxOR thallium flux fluorescence; active compounds read high. B-score at 10 µM. 1.3% of 310,000 active;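 active means compounds whose thallium flux B-score, printed positive for inhibition, exceeds three library SD while starting fluorescence stays within three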;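 further: channel opened by potassium depolarization with thallium stimulus after 20 min compound exposure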
Kir21 inh – inhibitors of mouse Kir2.1 inward-rectifier potassium channel; HEK293-Kir2.1, FluxOR thallium flux fluorescence; active compounds read low; AID 1672, 2009; 0.85% of 310,000 active; B-score at 10 µM;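 active means fluorescence ratio B-score at or below minus 3 SD of library scores, with starting-brightness B-score within 2 SD, cut at about -4.2 in these data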;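 further: channel flux triggered by added potassium and thallium sulfate stimulus; B-score of peak minus minimum fluorescence over baseline after thallium stimulus; more negative B-score means stronger Kir2.1 block with less thallium influx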
hERG rescue – hERG rescue from dofetilide block, primary screen, cell-based, CHO-hERG, FluxOR thallium flux, dofetilide IC70 | 0.51% of 310,000 active | Voltage-gated inwardly rectifying potassium channel KCNH2 (Homo sapiens), Q12809 | activation (rescue from dofetilide block), less the hit threshold, % at 10 µM | dofetilide IC70 present;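 active means activation above the mean of controls blocked by dofetilide plus 5 SD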;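 further: thallium influx through hERG after potassium depolarization seen as dye fluorescence rise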
Target sequence (Q12809 whole entry, looked up): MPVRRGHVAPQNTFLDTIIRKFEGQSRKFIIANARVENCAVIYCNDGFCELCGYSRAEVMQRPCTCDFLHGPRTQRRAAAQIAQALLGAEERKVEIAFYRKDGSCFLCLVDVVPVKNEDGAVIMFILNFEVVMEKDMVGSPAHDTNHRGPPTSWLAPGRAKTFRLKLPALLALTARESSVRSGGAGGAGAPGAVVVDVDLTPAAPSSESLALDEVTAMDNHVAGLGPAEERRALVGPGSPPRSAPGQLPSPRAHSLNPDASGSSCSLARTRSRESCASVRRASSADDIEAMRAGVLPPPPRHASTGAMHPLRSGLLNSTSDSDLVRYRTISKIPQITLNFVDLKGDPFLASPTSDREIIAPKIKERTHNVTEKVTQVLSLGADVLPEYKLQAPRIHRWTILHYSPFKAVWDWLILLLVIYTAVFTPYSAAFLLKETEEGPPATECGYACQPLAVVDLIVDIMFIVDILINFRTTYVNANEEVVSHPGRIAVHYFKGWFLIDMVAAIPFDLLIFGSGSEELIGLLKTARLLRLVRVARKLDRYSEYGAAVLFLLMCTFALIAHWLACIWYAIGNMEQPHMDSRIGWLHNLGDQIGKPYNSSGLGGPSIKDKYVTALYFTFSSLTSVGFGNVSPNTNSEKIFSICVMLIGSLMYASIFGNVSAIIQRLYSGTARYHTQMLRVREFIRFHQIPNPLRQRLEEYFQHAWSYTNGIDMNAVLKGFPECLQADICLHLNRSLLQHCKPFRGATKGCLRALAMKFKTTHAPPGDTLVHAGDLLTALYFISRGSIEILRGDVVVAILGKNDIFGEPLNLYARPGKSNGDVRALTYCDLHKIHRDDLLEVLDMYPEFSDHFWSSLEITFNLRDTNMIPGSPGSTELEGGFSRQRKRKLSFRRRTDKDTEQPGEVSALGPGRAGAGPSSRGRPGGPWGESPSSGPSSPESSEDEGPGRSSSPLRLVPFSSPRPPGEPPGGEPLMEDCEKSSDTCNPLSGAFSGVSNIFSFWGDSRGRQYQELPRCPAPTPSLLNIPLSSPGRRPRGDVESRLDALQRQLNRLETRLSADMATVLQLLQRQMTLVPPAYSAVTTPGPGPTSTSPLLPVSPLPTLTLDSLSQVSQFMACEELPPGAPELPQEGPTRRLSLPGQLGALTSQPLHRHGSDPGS
KCNK3 inh – human KCNK3 channel inhibitors, primary screen, CHO cells, FluxOR thallium flux, B-score | Potassium channel subfamily K member 3 (Homo sapiens), O14649 | 0.84% of 340,000 active | B-score at 10 µM | FluxOR fluorescence; active compounds read low;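 active means B-score under library mean minus 4 SD, starting fluorescence ratio at most library mean plus 5 SD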;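 further: more negative B-score means stronger inhibition of thallium flux through KCNK3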
KCNK9 block – KCNK9 potassium channel inhibitors, primary screen, HEK293 cells, thallium flux; B-score at 10 µM; FluxOR thallium flux fluorescence; active compounds read low; Potassium channel subfamily K member 9 (Homo sapiens), Q9NPC2; 1.2% of 310,000 active; AID 488922, 2010;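 active means ratio B-score over 3 SD below the library mean, with starting fluorescence within 5 SD of its mean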;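 further: negative B-score means less thallium flux so channel inhibition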
KCNQ1 pot – potentiators or activators of KCNQ1 channel, primary screen, cell-based, thallium flux, high-throughput; AID 2648, 2010; CHO-K1 KCNQ1, thallium flux FluxOR fluorescence; active compounds read high; Potassium voltage-gated channel subfamily KQT member 1 (Homo sapiens), P51787; B-score at 10 µM; 0.35% of 310,000 active;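 active means fluorescence ratio B-score, a plate-corrected score, at least three library SD, with initial intensity B-score within 5 SD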
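Assay system: stable KCNQ1 CHO-K1 line; medium: assay buffer, equal DMSO in all wells; timing: 90 min dye loading and 20 min compound exposure, both at room temperature; technique: kinetic FluxOR thallium fluorescence, 10-s 1-Hz baseline, 110-s post-stimulus read; read-out basis: B score of baseline-normalized fluorescence ratio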
Each line names hits and unclear results; the compound was inactive in the other large screens. A selection: hits, their analogues and other compounds. The true share with any hit is near 3.8%.

O=C(NCC(c1ccco1)N1CCc2ccccc2C1)c1ccc(Cl)cc1 (centres undefined)	none
COc1ccc(OC)c(Nc2nc(-c3sc(N)nc3C)cs2)c1	KCNK9 block -6.7
COc1cccc(CCNC(=O)CCc2nnc(-c3cc(C)oc3C)o2)c1	none
Cc1ccc2c(c1)CCCN2C(=O)CCc1nc2ccccc2c(=O)[nH]1	none (no result: KCNQ1 inh, Kir21 inh, hERG rescue, KCNK9 block, KCNQ1 pot)
COc1ccc(C(CC(=O)O)NC(=O)C(c2ccccc2)c2ccccc2)cc1 (centres undefined)	hERG rescue 11
O=C(Cc1ccc(NC(=O)C2CCCN(C(=O)C3CC3)C2)cc1)Nc1cccc(C(=O)N2CCCCC2)c1 (centres undefined)	none (no result: KCNQ1 inh, Kir21 inh, hERG rescue, KCNK9 block, KCNQ1 pot)
O=C(/C=C/c1cc(Br)ccc1O)c1ccco1	Kir21 inh -5.9, KCNK3 inh -9.8
O=C(C/C=N\OCc1ccc(Cl)cc1Cl)Nc1ccccc1	none
COc1ccccc1CNC(=O)[C@@H](NC(=O)C1CCN(C(=O)[C@@H]2CCCN2C(=O)OC(C)(C)C)CC1)C(C)C	none
Cc1ccc(S(=O)(=O)CCC(=O)Nc2sccc2C#N)cc1	Kir21 inh -4.6
CCc1ccc(NC(=S)NC(=O)CC(C)C)cc1	none
Cc1ccc(SCc2nc3ccccc3n2CC(=O)Nc2ccccc2)cc1	KCNK9 block -6.9
CNC(=O)c1ccc(NC(=O)CN2c3cccc4cccc(c34)S2(=O)=O)cc1	hERG rescue 14
COCCn1c(SCC(=O)Nc2cc(C)on2)nnc1-c1ccccc1	none
CCOC(=O)[C@H](C)N1[C@H](C)[C@H](c2ccccc2)Oc2ccc(Cl)cc2S1(=O)=O	none (no result: KCNQ1 inh, Kir21 inh, hERG rescue, KCNK9 block, KCNQ1 pot)
CCOC(=O)C1CCCN(C(=O)c2cc(Cl)ccc2Cl)C1 (centres undefined)	none
CCOc1ccc(Cc2c(Cl)nc(SC)nc2N(C)C)cc1	KCNK9 block -7.6
S=C(NCCSCc1c(Cl)cccc1Cl)Nc1ccccc1	Kir21 inh -5.13
CNc1ccccc1C(=O)OC(C)C(=O)Nc1ccc(Cl)cn1 (centres undefined)	KCNQ1 pot 12
O=C(Nc1nc2c(Br)cc(Br)cc2c(=O)s1)C1CCC1	hERG rescue 5.9
CN(C)c1ccc(/C=C/c2ccc3c4ccccc4ccc3[n+]2-c2ccccc2)cc1	KCNK3 inh -16 (no result: KCNQ1 inh, Kir21 inh, hERG rescue, KCNK9 block, KCNQ1 pot)
CC(C)CN(C(=O)c1ccc(Br)o1)C1CCS(=O)(=O)C1 (centres undefined)	none
Cc1cc(C)cc(-n2c(C)cc(/C=N\NC(=O)COc3cccc4cccnc34)c2C)c1	KCNQ1 inh 7
COC(=O)c1cc2sccc2n1Cc1nc(-c2ccc(OC)cc2)oc1C	none
O=C(c1cccc(C(F)(F)F)c1)N1CCC2(CC1)NCCc1[nH]cnc12	none
COc1ccc(S(=O)(=O)Nc2cccc3c2O[C@H](CN(C)S(=O)(=O)c2ccccc2)[C@@H](C)CN([C@H](C)CO)C3=O)cc1	none (no result: KCNQ1 inh, Kir21 inh, hERG rescue, KCNK9 block, KCNQ1 pot)
CC1C/C(=N/Nc2ccc([N+](=O)[O-])cc2[N+](=O)[O-])CC(C)(C)C1 (centres undefined)	KCNQ1 inh 7
CC[C@H](C)[C@@H](CNC)NC[C@@H](Cc1ccc(O)cc1)NCC(C)(C)C	none
Cc1ccc2[nH]c3c(c2c1)CN(C(C)C)CC3	none
CC1=NN(Cc2ccccc2)C(=O)C1C(c1ccc(Cl)cc1)C(C#N)C#N (centres undefined)	Kir21 inh -5.5
CC1CC(C)CN(C(=O)Cn2cc(C=O)c3ccccc32)C1 (centres undefined)	none
CC12CCC3c4ccc(O)cc4CCC3C1CCC2=O (centres undefined)	none (no result: KCNQ1 inh, Kir21 inh, hERG rescue, KCNK9 block, KCNQ1 pot)
Cc1cccc(C)c1NC(=O)CN(C)C(=O)CN1C(=O)NC(C)(C)C1=O	none (no result: KCNQ1 inh, Kir21 inh, hERG rescue, KCNK9 block, KCNQ1 pot)
Cc1ccc(O)c(-c2cc(-c3ccccc3C)[nH]n2)c1	KCNK9 block -7.4
CC(CCc1ccco1)NC(=O)c1cccc2c1C(=O)N(C1CCCCC1)C2 (centres undefined)	none
O=C(Nc1ccccc1F)NC1CCCCCCC1	none
CC(c1ccccc1)n1c(-c2ccncc2)n[nH]c1=S (centres undefined)	none
CCOc1ccc(S(=O)(=O)N2CCN(C(=O)c3ccncc3)CC2)cc1	none
O=C(Nc1nc2ccccc2s1)C1CCCN1S(=O)(=O)c1ccc(Cl)cc1 (centres undefined)	none
CN(C)Cc1c(O)ccc2c1O/C(=C\C=C\c1ccccc1)C2=O	KCNQ1 inh 9
COc1ccccc1C(=O)NCCC(=O)NCC(c1ccco1)N1CCCC1 (centres undefined)	none (no result: KCNQ1 inh, Kir21 inh, hERG rescue, KCNK9 block, KCNQ1 pot)
Cc1cc(C)nc(SCc2nnc(SCC(=O)Nc3nc(-c4ccccc4)cs3)n2-c2ccccc2)n1	hERG rescue 6.5
O=C(COC(=O)CNC(=O)C1CCCCC1)Nc1cc(C(F)(F)F)ccc1Cl	none (no result: KCNQ1 inh, Kir21 inh, hERG rescue, KCNK9 block, KCNQ1 pot)
CC(=O)Nc1ccc2nc(C3CC3)n(Cc3ccc(Cl)cc3)c(=O)c2c1	none
CCN(CC)S(=O)(=O)c1ccc2c(c1)c(=O)c(C(=O)NCCc1ccccc1)cn2C	none
O=C(NC(NNc1ccc([N+](=O)[O-])cc1)(C(F)(F)F)C(F)(F)F)c1ccccc1Cl	none
C=CCCCN(Cc1ccccc1)S(=O)(=O)c1ccccc1Br	KCNK9 block -7.7
Cc1cc(C)n2nc(C(=O)OCC(=O)NCc3ccc(F)cc3)nc2n1	none (no result: KCNQ1 inh, Kir21 inh, hERG rescue, KCNK9 block, KCNQ1 pot)
Cc1cccn2c(=O)c3cc(C#N)c(=NC(=O)c4ccco4)n(Cc4ccco4)c3nc12	none
CC(C)(C)C(=O)NC(=S)NNC(=O)c1sc2ccccc2c1Cl	hERG rescue 33.6, KCNQ1 pot 49
C=CCC(C)(NCc1ccccc1)c1ccc(C)cc1 (centres undefined)	Kir21 inh -4.88
O=C(Nc1cc(Oc2ccccc2)cc([N+](=O)[O-])c1)C12CC3CC(C1)CC(n1cnc(Cl)n1)(C3)C2	KCNQ1 inh 12
CCN(CC(=O)Nc1ccc2c(c1)OCCO2)C(=O)COc1ccc(C)cc1	none
CC(C)N(Cc1ccccc1)C(=O)CN1c2cccc3cccc(c23)S1(=O)=O	KCNK3 inh -10 (no result: KCNQ1 inh, Kir21 inh, hERG rescue, KCNK9 block, KCNQ1 pot)
COc1ccccc1C1(CC(=O)O)CCOC(C(C)C)C1 (centres undefined)	none
CCN(CC)C(=O)CCCc1c[nH]c2ccccc12	none
COc1ccc(CCNc2nc(-c3ccncc3)cs2)cc1OC	none
O=C(Nc1nnc(-c2ccccc2)o1)c1ccc(Cl)cc1	KCNQ1 pot 11
COc1ccc(NC(=O)c2ccc(Cl)c(S(=O)(=O)N3CCc4ccccc4C3)c2)cn1	KCNK3 inh -10
O=C(Nc1ccccc1N1CCCC1)c1ccccc1F	none
COc1cccc(-c2cc3nc4c(c(N5CCC6(CC5)OCCO6)n3n2)CCC4)c1	none
CCOc1ccc(Cc2c(Cl)nc(N)nc2Cl)cc1	none
CCOC(=O)N1CCN(c2ccc(S(=O)(=O)N3CCC(C)CC3)cc2[N+](=O)[O-])CC1	none (no result: KCNQ1 inh, Kir21 inh, hERG rescue, KCNK9 block, KCNQ1 pot)
Cc1ccc(NC(=O)c2oc3ccccc3c2COC(C)C)cc1S(=O)(=O)N1CCOCC1	KCNK3 inh -9.4 (no result: KCNQ1 inh, Kir21 inh, hERG rescue, KCNK9 block, KCNQ1 pot)
CC(OC(=O)c1cccc(N(C)C)c1)C(=O)N1CCc2ccccc2C1 (centres undefined)	none (no result: KCNQ1 inh, Kir21 inh, hERG rescue, KCNK9 block, KCNQ1 pot)

Screening data from PubChem.
